Published values from different studies.
Protocols differ between the studies behind these lines.
Target: 3-phosphoinositide-dependent protein kinase 1 (PDPK1, Homo sapiens, UniProt O15530)
Residues used in one study (O15530 1-556): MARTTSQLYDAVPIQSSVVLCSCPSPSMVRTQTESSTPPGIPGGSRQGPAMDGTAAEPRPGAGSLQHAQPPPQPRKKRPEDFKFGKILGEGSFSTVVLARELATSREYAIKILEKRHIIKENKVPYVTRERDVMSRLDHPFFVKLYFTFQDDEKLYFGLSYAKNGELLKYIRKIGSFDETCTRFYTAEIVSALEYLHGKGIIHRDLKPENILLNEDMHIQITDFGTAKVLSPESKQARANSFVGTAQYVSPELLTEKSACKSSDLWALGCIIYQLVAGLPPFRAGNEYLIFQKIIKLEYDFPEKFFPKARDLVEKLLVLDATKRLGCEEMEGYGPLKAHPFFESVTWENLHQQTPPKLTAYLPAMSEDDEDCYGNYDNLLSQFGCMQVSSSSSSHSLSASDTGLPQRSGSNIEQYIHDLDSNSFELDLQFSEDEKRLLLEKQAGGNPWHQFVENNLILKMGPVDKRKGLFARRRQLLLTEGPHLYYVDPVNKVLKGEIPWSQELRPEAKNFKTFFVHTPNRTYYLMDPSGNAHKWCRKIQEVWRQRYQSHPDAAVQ

| Compound | test | setting | measurement | value |
| --- | --- | --- | --- | --- |
| C1=C/COCc2cc(ccc2OCCN2CCCC2)Nc2nccc(n2)-c2cccc(c2)COC/1 | binding | 0.1 µM | remaining binding | 100% |
| Cc1cc(O)c(-c2ccc([C@@H](C)CN(C)C)cc2)c2c1[nH]c(=O)c1sccc12 | enzyme activity, inhibitor | 0.1 µM | inhibition | 4.15% |
| C#Cc1cnc(Nc2ccnc(CO)c2)nc1Nc1ccccc1S(C)(=O)=NC#N (centres unmarked) | cell-free assay | 1 µM | remaining signal | 100% |
| C[C@H]1CC[C@H](n2c3cnccc3c3cnc(Nc4ccc5c(n4)CCN(C(=O)CO)C5)nc32)CC1 | cell-free assay | 1 µM | remaining signal | 100% |
| CC(C)S(=O)(=O)c1ccc2nccc(Nc3ccc4sc(C5CCCC5)nc4c3)c2c1 | enzyme activity, inhibitor | 1 µM | activity vs control | 118% |
| CO[C@@H]1[C@H](N(C)C(=O)c2ccccc2)C[C@H]2O[C@]1(C)n1c3ccccc3c3c4c(c5c6ccccc6n2c5c31)C(=O)NC4 | enzyme activity, inhibitor | 1 µM | inhibition | 73% |
| CN1CCN(C(=O)c2ccc(NC(=O)Nc3ccc(N(C)c4ccnc(Nc5ccc(CS(C)(=O)=O)cc5)n4)cc3)cc2)CC1 | binding | 1 µM | remaining binding | 68% |
| CCCCC(=O)Nc1ccc(-c2ccc3ncn(CCC)c(=O)c3c2)cn1 | binding, competition with immobilised ligand | 0.5 µM | remaining binding | 100% |
| N#Cc1ccc(NC(=O)Nc2ccccc2)cc1 | cell-free assay, competition with immobilised ligand | 25 µM | remaining binding | 100% |
| C=CC(=O)N1CCC([C@@H]2CCNc3c(C(N)=O)c(-c4ccc(Oc5ccccc5)cc4)nn32)CC1 | enzyme activity, inhibitor | 1 µM | inhibition | 18% |
| COc1ccc2oc(-c3ccc4nc(N)oc4c3)c/c(=N\c3ccccc3NC(=O)CCN)c2c1 | binding | 1 µM | remaining binding | 100% |
